Test results reported in ChEMBL document CHEMBL1135421, “2-(Anilinomethyl)imidazolines as alpha1 adrenergic receptor agonists: the discovery of alpha1a subtype selective 2'-alkylsulfonyl-substituted analogues” (J Med Chem, 2002).
Each block holds one molecule with its values, some of them ahead of it.

How the values were obtained:
[1] = molecular target: T1, Alpha-1A adrenergic receptor (Homo sapiens) (UniProt P35348); assay: Efficacy as % of the maximal effect observed for nonselective agonist phenylephrine in rat-1 fibroblasts expressing human alpha1; format: functional
T1 sequence (whole entry): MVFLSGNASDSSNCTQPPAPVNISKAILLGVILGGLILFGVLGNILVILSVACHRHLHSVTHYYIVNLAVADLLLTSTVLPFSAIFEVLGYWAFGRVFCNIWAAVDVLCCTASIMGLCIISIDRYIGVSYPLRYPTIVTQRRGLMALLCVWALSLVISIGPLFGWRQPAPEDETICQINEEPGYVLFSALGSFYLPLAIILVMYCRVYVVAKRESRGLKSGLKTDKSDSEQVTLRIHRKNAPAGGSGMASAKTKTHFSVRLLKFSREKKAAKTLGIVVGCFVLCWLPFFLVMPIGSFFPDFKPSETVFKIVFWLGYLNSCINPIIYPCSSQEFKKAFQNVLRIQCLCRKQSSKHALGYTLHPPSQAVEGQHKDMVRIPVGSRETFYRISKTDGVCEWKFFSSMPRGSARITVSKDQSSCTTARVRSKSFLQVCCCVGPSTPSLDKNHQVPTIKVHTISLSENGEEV
Outline: (§1)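 Rat-1 fibroblasts expressing human α1a/α1b/α1d, grown in DMEM with 10% heat-inactivated FBS and 0.6 mg/mL G418, plated 6000 cells/well and cultured 48 h at 37 °C. Loaded 2 h at 37 °C with Calcium Green (4 μM), 0.2% pluronic acid and 2.5 mM probenecid in HEPES buffer pH 7.4. FLIPR read at room temperature: 10 s baseline, then 50 s after compound. 11-point curves as % of 40 μM phenylephrine response, top concentration typically 5 μM.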

[2] = molecular target: T2, Alpha-2C adrenergic receptor (Homo sapiens) (UniProt P18825); assay: Efficacy as percentage of the maximal effect observed for nonselective agonist UK-14304 in CHO cells expressing human Alpha-2A adrenergic receptor; format: functional, cell-based
T2 sequence (whole entry): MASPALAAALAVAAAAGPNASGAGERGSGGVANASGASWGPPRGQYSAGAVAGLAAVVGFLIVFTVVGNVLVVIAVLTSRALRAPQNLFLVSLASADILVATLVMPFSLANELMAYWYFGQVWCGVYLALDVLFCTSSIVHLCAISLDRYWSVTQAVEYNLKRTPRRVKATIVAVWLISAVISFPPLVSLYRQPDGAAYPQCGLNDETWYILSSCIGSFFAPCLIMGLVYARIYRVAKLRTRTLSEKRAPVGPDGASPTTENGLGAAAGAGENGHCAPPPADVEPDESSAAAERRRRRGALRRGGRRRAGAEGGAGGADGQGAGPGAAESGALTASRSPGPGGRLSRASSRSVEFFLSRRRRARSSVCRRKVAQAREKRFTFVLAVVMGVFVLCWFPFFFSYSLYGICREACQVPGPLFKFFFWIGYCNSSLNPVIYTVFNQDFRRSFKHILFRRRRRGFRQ
Outline: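 Human α2A receptor in CHO cells, cAMP assay. Cells were preincubated with compound or UK14304 for 30 min at 37 °C with IBMX 300 μM. […] Efficacy is relative to the UK14304 maximum.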

[3] = molecular target: T3, Alpha-1B adrenergic receptor (Homo sapiens, UniProt P35368); assay: Agonist potency at alpha-1b adrenoceptors assayed in rat-1 fibroblasts expressing human Alpha-1B adrenergic receptor; format: functional
T3 sequence (P35368 whole entry): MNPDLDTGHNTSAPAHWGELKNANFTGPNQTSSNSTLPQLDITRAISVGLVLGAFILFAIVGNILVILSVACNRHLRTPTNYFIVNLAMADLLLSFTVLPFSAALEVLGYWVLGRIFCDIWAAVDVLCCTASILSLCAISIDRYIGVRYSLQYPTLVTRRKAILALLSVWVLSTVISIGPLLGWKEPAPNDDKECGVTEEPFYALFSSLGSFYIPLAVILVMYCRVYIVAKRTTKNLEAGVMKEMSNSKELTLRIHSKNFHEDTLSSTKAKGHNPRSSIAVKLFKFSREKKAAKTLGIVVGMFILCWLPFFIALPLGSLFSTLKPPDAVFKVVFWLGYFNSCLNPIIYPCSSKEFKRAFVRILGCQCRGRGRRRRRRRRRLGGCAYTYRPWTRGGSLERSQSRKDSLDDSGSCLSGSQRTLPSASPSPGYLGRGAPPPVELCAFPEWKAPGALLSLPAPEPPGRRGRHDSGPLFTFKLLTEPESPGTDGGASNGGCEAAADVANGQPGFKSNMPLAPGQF
Outline: (§2)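 Human α1a, α1b or α1d receptors expressed in Rat-1 fibroblasts (DMEM, 10% heat-inactivated FBS, 0.6 mg/mL G418). Cells were plated at 6000/well and grown 48 h at 37 °C. They were loaded 2 h at 37 °C with Calcium Green (4 μM), pluronic acid 0.2% and probenecid 2.5 mM in HEPES buffer pH 7.4, then read by FLIPR at room temperature: 10 s baseline, 50 s after compound. 11-point curves were expressed as % of the 40 μM phenylephrine response; top concentration typically 5 μM.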

[4] = molecular target: T4, Alpha-1D adrenergic receptor (Homo sapiens) (UniProt P25100); assay: Agonist potency at Alpha-1D adrenergic receptor assayed in rat-1 fibroblasts expressing human alpha1d; format: functional; outline: as §1
T4 sequence (whole entry): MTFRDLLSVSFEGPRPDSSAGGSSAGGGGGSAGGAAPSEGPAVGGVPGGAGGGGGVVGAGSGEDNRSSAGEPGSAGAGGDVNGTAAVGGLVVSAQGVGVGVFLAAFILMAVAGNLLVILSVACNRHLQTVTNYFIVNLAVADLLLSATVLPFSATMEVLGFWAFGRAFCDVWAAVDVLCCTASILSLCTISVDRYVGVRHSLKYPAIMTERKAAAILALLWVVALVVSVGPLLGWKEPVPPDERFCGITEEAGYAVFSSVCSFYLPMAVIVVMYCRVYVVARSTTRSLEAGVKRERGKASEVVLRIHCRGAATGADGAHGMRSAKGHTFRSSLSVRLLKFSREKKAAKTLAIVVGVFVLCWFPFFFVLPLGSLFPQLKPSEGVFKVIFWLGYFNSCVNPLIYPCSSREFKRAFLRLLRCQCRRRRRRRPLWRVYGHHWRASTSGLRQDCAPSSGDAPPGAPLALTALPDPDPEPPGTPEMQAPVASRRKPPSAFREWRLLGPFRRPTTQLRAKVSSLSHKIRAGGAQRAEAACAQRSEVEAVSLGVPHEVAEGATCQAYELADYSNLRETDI

[5] = molecular target: T5, Alpha-1B adrenergic receptor (Homo sapiens) (UniProt P35368); assay: Agonist potency at Alpha-1B adrenergic receptor assayed in rat-1 fibroblasts expressing human Alpha-1B adrenergic receptor; format: functional; outline: as §1
T5 sequence (whole entry): T3 sequence (P35368 whole entry)

[6] = molecular target: T1, Alpha-1A adrenergic receptor (Homo sapiens); assay: (§3) Agonist potency at Alpha-1 adrenergic receptor assayed in rat-1 fibroblasts expressing human Alpha-1 adrenergic receptor; format: functional; outline: as §1
[7] = molecular target: T3, Alpha-1B adrenergic receptor; assay: Agonist potency at alpha-1b adrenoceptors assayed in rat-1 fibroblasts expressing human alpha-1b; format: functional; outline: as §1
[8] = molecular target: T6, Alpha-1D adrenergic receptor (Homo sapiens, UniProt P25100); assay: Agonist potency at Alpha-1D adrenergic receptor assayed in rat-1 fibroblasts; format: functional; outline: as §1
T6 sequence (P25100 whole entry): T4 sequence (whole entry)

[9] = molecular target: T6, Alpha-1D adrenergic receptor; assay: Agonist potency at aAlpha-1D adrenergic receptor assayed in rat-1 fibroblasts expressing human Alpha-1D adrenergic receptor; format: functional; outline: as §2
[10] = molecular target: T7, Alpha-1A adrenergic receptor (Homo sapiens, UniProt P35348); assay: as §3; format: functional; outline: as §2
T7 sequence (P35348 whole entry): T1 sequence (whole entry)

SMILES: CS(=O)(=O)c1c(F)cccc1NCC1=NCCN1
Max [1]: 93%

SMILES: CC(C)S(=O)(=O)c1ccccc1NCC1=NCCN1
Max [2]: 14%

SMILES: CS(=O)(=O)c1cc(Cl)ccc1NCC1=NCCN1
EC50 [3]: > 100000 nM

pEC5 [4]: < 4
pEC5 [5]: < 4
pEC5 [6]: 7.16
SMILES: CCCS(=O)(=O)c1ccccc1NCC1=NCCN1

EC50 [7]: 2.19 nM
EC50 [8]: 8.91 nM
SMILES: CSc1ccccc1NCC1=NCCN1

SMILES: CS(=O)(=O)c1cc(F)ccc1NCC1=NCCN1
EC50 [9]: > 100000 nM
EC50 [10]: 437 nM
